In ChEMBL document CHEMBL1151889, “4,4-Dimethyl-1,2,3,4-tetrahydroquinoline-based PPARalpha/gamma agonists. Part. II: Synthesis and pharmacological evaluation of oxime and acidic head group structural variations” (Bioorg Med Chem Lett, 2009):

Assays:
Caco-2 = assay: Absorption in human Caco-2 cells; format: ADME, cell-based; set-up: concentration or dose not given beside the values
Liver microsomes [1] = assay: Metabolic stability in human hepatocyte microsomes; format: ADME, Microsome
Liver microsomes [2] = assay: Metabolic stability in rat hepatocyte microsomes; format: ADME, Microsome
Mus musculus [3] = assay: Lipid lowering effect in po dosed C57BL/6J ob/ob mouse assessed as triglyceride level relative to untreated control; format: functional
Summary of the method: (§1)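 Male C57BL/6J ob/ob mice (n = 8–12 per dose) were gavaged with 3 mg/kg daily for four days in 1% hydroxyethyl cellulose (2.5 ml/kg). On day five, heparinized retro-orbital plasma was collected under CO₂ anaesthesia. Plasma level was expressed as percent change from the mean of vehicle-treated mice. Groups were compared by ANOVA and one-tailed Dunnett's test.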

Mus musculus [4] = assay: Glucose lowering effect in po dosed C57BL/6J ob/ob mouse assessed as insulin level relative to untreated control; format: functional; summary of the method: as §1
Mus musculus [5] = assay: Effect on bodyweight in po dosed C57BL/6J ob/ob mouse assessed as body weight gain relative to untreated control; format: functional
Summary of the method: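 Male C57BL/6J ob/ob mice (n = 8–12 per dose) were randomized on glycemia and gavaged with 3 mg/kg daily for four days, between 3 and 5 pm, as a suspension in 1% hydroxyethyl cellulose (2.5 ml/kg). Body weight gain was each mouse's end-of-study minus starting weight. Groups were compared with control by ANOVA and one-tailed Dunnett's test.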

[6] = biological target: T1, Peroxisome proliferator-activated receptor gamma (Homo sapiens, UniProt P37231); assay: Displacement of [3H]rosiglitazone from human PPARgamma receptor
T1 sequence (P37231 whole entry): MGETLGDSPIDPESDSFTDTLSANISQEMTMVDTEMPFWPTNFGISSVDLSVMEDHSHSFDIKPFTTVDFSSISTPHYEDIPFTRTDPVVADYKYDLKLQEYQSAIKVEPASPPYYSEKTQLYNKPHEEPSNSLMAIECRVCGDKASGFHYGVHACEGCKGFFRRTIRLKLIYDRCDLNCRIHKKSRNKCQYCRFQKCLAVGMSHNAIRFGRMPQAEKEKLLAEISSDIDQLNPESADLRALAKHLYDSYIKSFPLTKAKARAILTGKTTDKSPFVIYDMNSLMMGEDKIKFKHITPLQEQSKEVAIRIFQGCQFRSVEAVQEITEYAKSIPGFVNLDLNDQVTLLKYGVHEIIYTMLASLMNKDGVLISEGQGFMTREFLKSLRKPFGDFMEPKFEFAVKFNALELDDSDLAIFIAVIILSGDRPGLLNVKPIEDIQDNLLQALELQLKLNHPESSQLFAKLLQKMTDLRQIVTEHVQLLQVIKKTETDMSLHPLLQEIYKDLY

[7] = biological target: T1, Peroxisome proliferator-activated receptor gamma; assay: Agonist activity at human PPARgamma by Gal4 transactivation assay; format: functional
[8] = biological target: T2, Peroxisome proliferator-activated receptor alpha (Homo sapiens, UniProt Q07869); assay: Agonist activity at human PPARalpha by Gal4 transactivation assay; format: functional
T2 sequence (Q07869 whole entry): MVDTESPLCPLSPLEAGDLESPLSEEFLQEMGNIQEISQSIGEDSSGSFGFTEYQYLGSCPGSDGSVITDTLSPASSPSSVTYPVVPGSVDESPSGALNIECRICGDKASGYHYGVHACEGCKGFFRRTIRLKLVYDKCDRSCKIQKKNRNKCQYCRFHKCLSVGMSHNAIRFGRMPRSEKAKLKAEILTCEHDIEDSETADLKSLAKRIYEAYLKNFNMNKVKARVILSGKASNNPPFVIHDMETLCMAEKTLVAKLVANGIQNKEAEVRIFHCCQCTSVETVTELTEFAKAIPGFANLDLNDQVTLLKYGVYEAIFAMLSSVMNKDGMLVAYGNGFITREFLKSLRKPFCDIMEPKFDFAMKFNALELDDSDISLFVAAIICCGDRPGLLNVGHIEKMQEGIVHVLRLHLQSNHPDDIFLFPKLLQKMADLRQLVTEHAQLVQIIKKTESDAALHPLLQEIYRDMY

[9] = biological target: T3, Peroxisome proliferator-activated receptor alpha (Homo sapiens) (UniProt Q07869); assay: Agonist activity at human PPARalpha at transactivation EC50 by Gal4 transactivation assay relative to at 10 uM WY-14643
T3 sequence (whole entry): T2 sequence (Q07869 whole entry)

Row | SMILES | Activity (Caco-2) [%] | Stability (Liver microsomes [1]) [%] | Stability (Liver microsomes [2]) [%] | Ki [6] [nM] | EC50 ([7]; read-out: EC50) [nM] | EC50 [8] | EC50 [7] | EC50 ([8]; read-out: EC50) [nM] | Activity [9] [%] | Activity (Mus musculus [3]) [%] | Activity (Mus musculus [4]) [%] | Activity (Mus musculus [5]) [%]
1 | CCO[C@@H](Cc1ccc(OCCN2CCC(C)(C)c3cc(/C(=N/OC)c4ccccc4)ccc32)cc1)C(=O)O | 100 | 0 | 0 |  |  |  |  |  |  | -5 | -20 | -33
2 | CO/N=C(\c1ccccc1)c1ccc2c(c1)C(C)(C)CCN2CCOc1ccc(C[C@H](OC(C)=O)C(=O)O)cc1 |  |  |  | > 10000 |  | Not Active | Not Active |  |  |  |  | 
3 | CN(CCOc1ccc(CC2SC(=O)NC2=O)cc1)c1ccccn1 (stereo unspecified) [ROSIGLITAZONE] | 100 | 21 | 45 |  |  |  |  |  |  | -56 | -55 | 0.56
4 | CO/N=C(\c1ccccc1)c1ccc2c(c1)C(C)(C)CCN2CCOc1ccc(C[C@H](OCC(F)(F)F)C(=O)O)cc1 | 100 | 27 | 18 | 33 | 125 |  |  | 1000 | 50 | 9 | -17 | 304
5 | C=CCO/N=C(\c1ccccc1)c1ccc2c(c1)C(C)(C)CCN2CCOc1ccc(C[C@H](OCC)C(=O)O)cc1 | 95 | 47 | 20 | 54.2 | 13 |  |  | 73 | 152 |  |  | 

Further lines, with some results ahead:

Row | Activity (Caco-2) [%] | Stability (Liver microsomes [1]) [%] | Stability (Liver microsomes [2]) [%] | Ki [6] [nM] | EC50 ([7]; read-out: EC50) [nM] | EC50 [8] | EC50 [7] | EC50 ([8]; read-out: EC50) [nM] | Activity [9] [%] | SMILES | Activity (Mus musculus [3]) [%] | Activity (Mus musculus [4]) [%] | Activity (Mus musculus [5]) [%]
6 | 78 | 100 | 97 |  |  |  |  |  |  | CCO[C@@H](Cc1ccc(OCCc2ccc(OS(C)(=O)=O)cc2)cc1)C(=O)O [TESAGLITAZAR] | -60 | -94 | 1.9
7 |  |  |  | > 10000 | 10000 | Not Active |  |  |  | CCOC(=O)N(CC(=O)O)Cc1ccc(OCCN2CCC(C)(C)c3cc(/C(=N/OC)c4ccccc4)ccc32)cc1 |  |  | 
8 | 22 |  |  | 54 | 14 |  |  | 10000 | 11 | CO/N=C(\c1ccccc1)c1ccc2c(c1)C(C)(C)CCN2CCOc1ccc(C[C@H](Nc2ccccc2C(=O)c2ccccc2)C(=O)O)cc1 |  |  | 
9 | 90 | 59 | 35 | 18.4 | 7 |  |  | 34 | 137 | CCO[C@@H](Cc1ccc(OCCN2CCC(C)(C)c3cc(/C(=N/OCc4ccccc4)c4ccccc4)ccc32)cc1)C(=O)O | -27 | 51 | 0.23
10 | 93 | 84 | 32 | 254 | 7.52 |  |  | 9 | 145 | CCO[C@@H](Cc1ccc(OCCN2CCC(C)(C)c3cc(/C(=N/OCC4CC4)c4ccccc4)ccc32)cc1)C(=O)O | -2 | -2 | 107
